Legend:
[1] = system: NO production in RB383 cells; experiment: NO production, nitrate/nitrite colorimetric assay, RB383; assay type: cell-based; settings: n = 3; for NO production following SFRP2 silencing: CM, 12 h; for NO production: RB383 cells, 1 μg/mL, NO in the CM
How it was run: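 Test peptides (12-mer SFRP2 binders from phage display) added to RB383 at 1 μg/mL. At the indicated time points, NO in the conditioned medium was measured by nitrite/nitrate colorimetric assay; n = 3.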

[2] = system: NOS2 RNA in RB383 cells; experiment: NOS2 RNA by qRT-PCR, RB383; assay type: cell-based; settings: n = 3; for NOS2 RNA induction following SFRP2 silencing: 12 h; for NOS2 RNA induction: RB383 cells, 1 μg/mL, qRT-PCR
[3] = system: RB383 cells; experiment: Cell proliferation; assay type: cell-based; settings: for inhibition of proliferation: RB383 cells, 1 μg/mL, IncuCyte
[4] = system: phosphorylated CREB (phospho-serine 133) in RB383 cells; experiment: Phosphorylated CREB by immunoblotting, RB383; assay type: cell-based; settings: for phosphorylated CREB induction: RB383 cells, 1 μg/mL, immunoblotting
[5] = system: ARPE-19 retinal pigment epithelial cells; experiment: Cell proliferation; assay type: cell-based, human; settings: 1 μg/mL, IncuCyte
[6] = system: Y79 cells; experiment: Cell proliferation; assay type: cell-based; settings: for growth arrest following SFRP2 silencing, Wnt inhibitors: 1 μM, SFRP2 siRNA
How it was run: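 SFRP2 or control siRNA transfected with Lipofectamine RNAiMAX, then cells given recombinant human SFRP2 at 250 ng/mL or left untreated. Proliferation tracked by IncuCyte live-cell imaging. RB383 were grown in IMDM with 10% FBS, 10 μg/mL insulin and 55 μM β-mercaptoethanol; Y79 in RPMI-1640 with 10% FBS.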

[7] = system: p21 in RB383 cells; experiment: p21 induction following SFRP2 silencing, immunoblotting, RB383; assay type: cell-based; settings: 1 μM carboxy-PTIO, 5 μM NS-2028, or 2.5 μM KT5823
How it was run: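 In RB383 cells transfected with SFRP2 or control siRNA, treatment was none, 1 μM carboxy-PTIO, 5 μM NS-2028 or 2.5 μM KT5823. p21 protein was then assessed by SDS-PAGE immunoblotting of whole-cell lysate.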

[8] = system: retinoblastoma cells; experiment: Rescue of growth inhibition following SFRP2 silencing; assay type: cell-based; settings: SFRP2 siRNA
How it was run: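 Retinoblastoma cell lines transfected with SFRP2 or control siRNA (RNAiMAX), then exposed to 5 μM NS-2028 (sGC inhibitor) or 2.5 μM KT5823 (PKG inhibitor), or left untreated. Proliferation measured by IncuCyte live-cell imaging.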

[9] = system: NO production in Y79 cells; experiment: NO production, nitrate/nitrite colorimetric assay, Y79; assay type: cell-based; settings: 2 μM, CM and cell lysate, n = 3
How it was run: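 Y79 retinoblastoma cells were exposed to a small-molecule SFRP inhibitor at 2 μM. At the indicated times, NO production was measured in conditioned medium and in cell lysate by nitrite/nitrate colorimetric assay. n = 3; data given as mean ± SEM.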

[10] = system: SFRP1; settings: cited from earlier work
[11] = system: SFRP2 RNA in retinoblastoma cells; experiment: SFRP2 RNA silencing in retinoblastoma; assay type: cell-based; settings: n = 3
[12] = target: Recombinant human CXADR protein (3336-CX-050, R&D Systems) (human) (UniProt P78310); experiment: MST
[13] = system: CXADR-overexpressing Y79 cells; experiment: Cell proliferation of CXADR-overexpressing Y79 cells; assay type: cell-based; settings: 250 ng/mL recombinant SFRP2
How it was run: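 Y79 cells were infected with pCDH1-puro lentivirus (made in 293T) carrying CXADR cDNA or empty vector, then selected in 5 μg/mL puromycin for 48 h. Expression was checked by anti-CXADR immunoblot. Cells were treated with recombinant SFRP2 at 250 ng/mL or left untreated, and proliferation was monitored by IncuCyte.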

[14] = system: NO production in CXADR-overexpressing Y79 cells; experiment: NO production in CXADR-overexpressing Y79 cells; assay type: cell-based; settings: 250 ng/mL recombinant SFRP2, n = 3
[15] = target: recombinant CXADR; experiment: Microscale thermophoresis of SFRP2-CXADR interaction; assay type: binding, human; settings: read-out: KD of SFRP2-CXADR interaction, labeled CXADR, PBS/0.005% Tween 20, 30-min incubation at room temperature, Monolith NT.115
How it was run: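 Recombinant human CXADR was fluorescently labelled with the RED-NHS second-generation dye kit. It was mixed with recombinant human SFRP2, incubated, and loaded into capillary chips. KD was derived from microscale thermophoresis affinity analysis.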

[16] = system: CXADR; experiment: Co-immunoprecipitation of SFRP2 with endogenous CXADR in 293T cells; assay type: binding; settings: C-terminally FLAG-tagged SFRP2, 293T cells
How it was run: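 FLAG-tagged constructs (C-terminally FLAG-tagged SFRP2 in pcDNA3) were transfected by calcium phosphate co-precipitation into 293T cells grown in DMEM with 10% fetal bovine serum. Anti-FLAG immunoprecipitation was followed by SDS-PAGE and anti-CXADR immunoblotting for endogenous CXADR.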

[17] = system: Y79 cells; experiment: Ligand-binding assay of SFRP2-FLAG to Y79 cells; settings: anti-FLAG immunoblotting after washing
How it was run: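 C-terminally FLAG-tagged SFRP2 was secreted from transfected 293T cells. It was incubated with Y79 cells previously transfected (Lipofectamine RNAiMAX) with CXADR siRNA or control siRNA. Cells were washed to remove unbound protein and lysed. Whole-cell lysate went to SDS-PAGE and anti-FLAG immunoblotting. CXADR knockdown was confirmed by immunoblotting.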

**Q.** For `O=S(=O)(NCCNC/C=C/c1ccc(Br)cc1)c1cccc2cnccc12` [H89], which “NO production following SFRP2 silencing” value ([1]; RB383, 5 μM H89, SFRP2 siRNA) is on record?
**A.** The value was “abolished”.

**Q.** And the “NOS2 RNA induction following SFRP2 silencing” value ([2]; RB383, 5 μM H89, SFRP2 siRNA)?
**A.** Its value is “abolished”.

**Q.** What about the “growth inhibition following SFRP2 silencing” value ([3]; RB383, 5 μM H89, SFRP2 siRNA) of the same molecule?
**A.** Its value is “abolished”.

**Q.** What about the “CREB phosphorylation following SFRP2 silencing” value ([4]; RB383, 5 μM H89, SFRP2 siRNA, 48 h) of the same molecule?
**A.** Its value is “abolished CREB phosphorylation”.

**Q.** Which “growth of ARPE-19 cells” value [5] does the source give for HNPFTFFGPMFY [peptide I] here?
**A.** The value was “do not inhibit the growth of retinal pigment epithelial cells”.

**Q.** And the NO production [1]?
**A.** Its NO production is “rapidly induced”.

**Q.** And the “NOS2 RNA induction” value [2]?
**A.** The value was “rapidly induced”.

**Q.** And the inhibition of proliferation ([6]; 1 μg/mL, IncuCyte)?
**A.** Its inhibition of proliferation is “strongly inhibited proliferation of retinoblastoma cells”.

**Q.** And the inhibition of proliferation [3]?
**A.** The inhibition of proliferation was “strongly inhibited proliferation of retinoblastoma cells”.

**Q.** And the “phosphorylated CREB induction” value [4]?
**A.** Its value is “rapidly induced phosphorylated CREB”.

**Q.** Which “growth arrest following SFRP2 silencing, Wnt inhibitors” value [6] does the source give for `Oc1nc(-c2ccc(C(F)(F)F)cc2)nc2c1CSCC2` [XAV939] here?
**A.** The value was “did not rescue the growth arrest of retinoblastoma cells following SFRP2 silencing”.

**Q.** What does the source list for `COC(=O)[C@@]1(OC)C[C@H]2O[C@]1(C)n1c3ccccc3c3c4c(c5c6ccccc6n2c5c31)C(=O)N(C)C4` [KT5823]?
**A.** p21 induction following SFRP2 silencing [7]: abolished; growth inhibition following SFRP2 silencing (rescue), PKG inhibitor ([8]; 2.5 μM): abolished

**Q.** For HGWASLLNYSWY [peptide II], which “growth of ARPE-19 cells” value [5] is on record?
**A.** Its value is “do not inhibit the growth of retinal pigment epithelial cells”.

**Q.** And the NO production [1]?
**A.** Its NO production is “rapidly induced”.

**Q.** And the “NOS2 RNA induction” value [2]?
**A.** The value was “rapidly induced”.

**Q.** And the inhibition of proliferation ([6]; 1 μg/mL, IncuCyte)?
**A.** Its inhibition of proliferation is “strongly inhibited proliferation of retinoblastoma cells”.

**Q.** What about the inhibition of proliferation [3] of the same molecule?
**A.** The inhibition of proliferation was “strongly inhibited proliferation of retinoblastoma cells”.

**Q.** And the “phosphorylated CREB induction” value [4]?
**A.** Its value is “rapidly induced phosphorylated CREB”.

**Q.** Which NO generation [9] does the source give for `O=S(=O)(NC1CCNCC1)c1cc(S(=O)(=O)c2ccccc2)ccc1C(F)(F)F` [WAY-316606] here?
**A.** The NO generation was “rapidly induces NO generation in retinoblastoma cells”.

**Q.** And the inhibition of proliferation ([6]; dose range in figure, IncuCyte)?
**A.** The inhibition of proliferation was “efficiently inhibited retinoblastoma cell proliferation in a dose-dependent manner”.

**Q.** And the “inhibition of SFRP1” value [10]?
**A.** The value was “potent inhibitor of SFRP1”.

**Q.** Which “growth arrest following SFRP2 silencing, Wnt inhibitors” value [6] does the source give for `O=C(CSc1nc2c(c(=O)n1-c1ccccc1)SCC2)Nc1ccc(-c2ccccc2)cn1` [IWP-L6] here?
**A.** The value was “did not rescue the growth arrest of retinoblastoma cells following SFRP2 silencing”.

**Q.** For `[H]/N=C(/NC)NCCC[C@H](N)C(=O)O` [L-NMMA], which “growth inhibition following SFRP2 silencing (rescue), pan-NOS inhibitor” value ([8]; concentrations in figure) is on record?
**A.** The value was “abolished growth inhibition following SFRP2 silencing”.

**Q.** Which results are given for `Nc1ncc2c(n1)CC(c1ccco1)CC2=O` (stereo not drawn) [NKY80]?
**A.** NO production following SFRP2 silencing ([1]; RB383, 1 μM NKY80, SFRP2 siRNA): abolished; NOS2 RNA induction following SFRP2 silencing ([2]; RB383, 1 μM NKY80, SFRP2 siRNA): abolished NOS2 induction; growth inhibition following SFRP2 silencing ([3]; RB383, 1 μM NKY80, SFRP2 siRNA): abolished

**Q.** What does the source list for `O=c1onc2n1-c1cc(Br)ccc1OC2` [NS-2028]?
**A.** p21 induction following SFRP2 silencing [7]: abolished; growth inhibition following SFRP2 silencing (rescue), sGC inhibitor ([8]; 5 μM): abolished

**Q.** For `CC1(C)N([O])C(c2ccc(C(=O)O)cc2)=[N+]([O-])C1(C)C` [carboxy-PTIO], which “p21 induction following SFRP2 silencing” value [7] is on record?
**A.** Its value is “abolished”.

**Q.** And the “effect on SFRP2 silencing” value [11]?
**A.** The value was “did not affect SFRP2 silencing”.

**Q.** What about the “growth inhibition following SFRP2 silencing (rescue), NO scavenger” value ([8]; 1 μM, all five retinoblastoma cell lines) of the same molecule?
**A.** The value was “completely abolished SFRP2 silencing-induced growth inhibition in all five retinoblastoma cell lines”.

**Q.** With `CC(=O)N[C@@H](C(=O)O)C(C)(C)SN=O` (racemic) [SNAP] as the molecule, how does the “retinoblastoma growth, NO donor” value ([6]; concentrations in figure, IncuCyte) read?
**A.** Its value is “inhibited retinoblastoma growth in a dose-dependent manner”.

B1: Recombinant human SFRP2 protein (6838-FR-025, R&D Systems) (ligand)
chain: LFLFGQPDFSYKRSNCKPIPANLQLCHGIEYQNMRLPNLLGHETMKEVLEQAGAWIPLVMKQCHPDTKKFLCSLFAPVCLDDLDETIQPCHSLCVQVKDRCAPVMSAFGFPWPDMLECDRFPQDNDLCIPLASSDHLLPATEEAPKVCEACKNKNDDDNDIMETLCKNDFALKIKVKEITYINRDTKIILETKSKTIYKLNGVSERDLKKSVLWLKDSLQCTCEEMNDINAPYLVMGQKQGGELVITSVKRWQKGQREFKRISRSIRKLQC
**Q.** Which Kd [12] does the source give for B1 here?
**A.** The Kd was 11.9 nM.

B2: recombinant SFRP2: Recombinant human SFRP2 protein (R&D Systems) (protein)
chain: B1 chain
modifications: left off: FLAG, C-terminal, kept
**Q.** With B2 as the molecule, how does the “proliferation of CXADR-overexpressing cells” value [13] read?
**A.** Its value is “rescue of proliferation”.

**Q.** And the “NO generation in CXADR-overexpressing cells” value [14]?
**A.** Its value is “rapidly abolished”.

**Q.** What about the Kd [15] of the same molecule?
**A.** The Kd was 11.9 nM.

B3: SFRP2-FLAG: C-terminally FLAG-tagged SFRP2 produced by transfection in 293T cells (protein)
chain: B1 chain
modifications: left off: FLAG, C-terminal, kept
**Q.** What does the source list for B3?
**A.** co-immunoprecipitation with CXADR [16]: specifically co-immunoprecipitated with CXADR; SFRP2-FLAG binding to Y79 cells [17]: bound to Y79 cells, and this binding was abolished by siRNA-mediated silencing of CXADR
